ChEMBL document CHEMBL1128343, “Synthesis, properties, and pharmacokinetic studies of N2-phenylguanine derivatives as inhibitors of herpes simplex virus thymidine kinases” (J Med Chem, 1995)

How the values were obtained:
Thymidine kinase [1] = molecular target: T1, Thymidine kinase (Human herpesvirus 2, UniProt Q6L709); assay: Inhibition of HSV-2 thymidine kinase, 2 uM [3H]thymidine and ATP as phosphate donor; set-up: species or system Human alphaherpesvirus 2
T1 sequence (Q6L709 whole entry): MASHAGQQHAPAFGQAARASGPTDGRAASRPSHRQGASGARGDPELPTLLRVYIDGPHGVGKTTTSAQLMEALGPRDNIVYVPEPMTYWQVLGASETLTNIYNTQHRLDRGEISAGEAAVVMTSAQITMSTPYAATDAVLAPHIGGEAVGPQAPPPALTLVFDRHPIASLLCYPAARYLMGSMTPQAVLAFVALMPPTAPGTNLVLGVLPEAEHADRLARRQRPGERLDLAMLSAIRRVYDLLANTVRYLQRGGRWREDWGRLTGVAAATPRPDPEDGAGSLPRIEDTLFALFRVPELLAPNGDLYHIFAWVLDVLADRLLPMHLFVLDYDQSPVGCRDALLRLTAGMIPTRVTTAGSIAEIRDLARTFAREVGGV
Method in brief: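 TK purified by affinity column from HSV2-infected HeLa cells. Activity measured by DE-81 filter binding as phosphorylation of limiting 2 µM [3H]TdR with ATP as phosphate donor. Inhibitors were diluted from DMSO stocks, with matching DMSO in controls.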

Thymidine kinase [2] = molecular target: T2, Thymidine kinase (Human alphaherpesvirus 1, UniProt Q9QNF7); assay: Inhibition of HSV-1 thymidine kinase, 1 uM [3H]thymidine and ATP as phosphate donor
T2 sequence (Q9QNF7 whole entry): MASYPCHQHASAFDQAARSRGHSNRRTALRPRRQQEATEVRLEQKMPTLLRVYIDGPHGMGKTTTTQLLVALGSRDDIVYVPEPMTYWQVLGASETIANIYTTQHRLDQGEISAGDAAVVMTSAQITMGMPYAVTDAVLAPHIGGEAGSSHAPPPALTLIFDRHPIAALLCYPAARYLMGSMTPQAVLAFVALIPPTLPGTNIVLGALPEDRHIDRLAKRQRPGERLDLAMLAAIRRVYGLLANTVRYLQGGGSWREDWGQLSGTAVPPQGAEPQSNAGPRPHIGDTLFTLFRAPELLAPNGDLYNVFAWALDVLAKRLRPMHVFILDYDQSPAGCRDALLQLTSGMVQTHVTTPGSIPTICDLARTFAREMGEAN

Mus musculus [3] = assay: Plasma concentration at time-0 was measured in mice at 100 mg/kg after intraperitoneal administration with saline(pH=11.4) as vehicle; format: ADME, organism-based; set-up: dose 100 mg/kg, route intraperitoneal; settings: in vivo, ip, pH 11.4, 100 mg/kg, read-out: Co
Method in brief: (§1)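 Male CD-1 mice (~25 g) received 100 mg/kg ip as a solution in saline pH 11.4 or 90% DMSO. Plasma was collected at intervals after decapitation, diluted 10-fold and stored at −21 °C. Drug was measured by C8 reverse-phase HPLC with UV at 275 nm against spiked-plasma standards (0.11–56 µM). C0 and ke came from least-squares regression of the terminal log-linear phase; t1/2 = ln2/ke.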

Mus musculus [4] = assay: Plasma concentration at time-0 was measured in mice at 40 mg/kg after intravenous administration with saline(pH=11.4) as vehicle; format: ADME, organism-based; set-up: dose 40 mg/kg, route intravenous; settings: in vivo, pH 11.4, 40 mg/kg, read-out: Co
Method in brief: (§2)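 Male CD-1 mice (~25 g) received 40 mg/kg iv via the tail vein, dissolved at 10 mg/mL in saline pH 11.4 or 90% aqueous DMSO. Blood was taken at intervals after decapitation, and plasma was diluted 10-fold. Drug was quantified by C8 reverse-phase HPLC with UV at 275 nm. C0 and ke came from a log-linear fit of all points; t1/2 = ln2/ke and Vd = dose/C0.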

[5] = Volume of distribution in mice plasma was determined at 40 mg/kg after intravenous administration with saline(pH=11.4) as vehicle; format: ADME, organism-based; set-up: dose 40 mg/kg, route intravenous; settings: mouse; method in brief: as §2
[6] = Half life in mice plasma was determined at 40 mg/kg after intravenous administration with saline(pH=11.4) as vehicle; format: ADME, organism-based; set-up: dose 40 mg/kg, route intravenous; settings: mouse; method in brief: as §2
[7] = Half life in mice plasma was determined at 100 mg/kg after intraperitoneal administration with saline(pH=11.4) as vehicle; format: ADME, organism-based; set-up: dose 100 mg/kg, route intraperitoneal; settings: mouse, ip; method in brief: as §1
Mus musculus [8] = assay: Plasma concentration at time-0 was measured in mice at 40 mg/kg after intravenous administration with 90% DMSO as vehicle; format: ADME, organism-based; set-up: dose 40 mg/kg, route intravenous; settings: in vivo, read-out: Co; method in brief: as §2
[9] = Volume of distribution in mice plasma was determined at 40 mg/kg after intravenous administration with 90% DMSO as vehicle; format: ADME, organism-based; set-up: dose 40 mg/kg, route intravenous; settings: mouse; method in brief: as §2
[10] = Half life in mice plasma was determined at 40 mg/kg after intravenous administration with 90% DMSO as vehicle; format: ADME, organism-based; set-up: dose 40 mg/kg, route intravenous; settings: mouse; method in brief: as §2
[11] = Half life in mice plasma was determined at 100 mg/kg after intraperitoneal administration with 90% DMSO as vehicle; settings: mouse, ip
Mus musculus [12] = assay: Plasma concentration at time-0 was measured in mice at 100 mg/kg after intraperitoneal administration with 90% DMSO as vehicle; settings: in vivo, ip, read-out: Co
Mus musculus [13] = assay: Plasma concentration at time-0 was measured in mice at 100 mg/kg after intraperitoneal administration with 90% DMSO as vehicle; format: ADME, organism-based; set-up: dose 100 mg/kg, route intraperitoneal; settings: in vivo, ip, read-out: Co; method in brief: as §1

With O=c1[nH]c(Nc2cccc(CC(F)(F)F)c2)nc2nc[nH]c12 the IC50 (Thymidine kinase [1]) was 1000 nM and the IC50 (Thymidine kinase [2]) was 450 nM.

O=c1[nH]c(Nc2cccc(C(F)F)c2)nc2nc[nH]c12 gave an IC50 (Thymidine kinase [1]) of 3900 nM and an IC50 (Thymidine kinase [2]) of 2800 nM.

For C=CCn1cnc2c(=O)[nH]c(Nc3ccccc3)nc21, the IC50 (Thymidine kinase [1]) was 180 nM.

O=c1[nH]c(Nc2ccccc2)nc2c1ncn2CC(O)CSCCO (stereo unspecified) gave an IC50 (Thymidine kinase [1]) of 1600 nM and an IC50 (Thymidine kinase [2]) of 1600 nM.

Work on O=C(O)Cn1cnc2c(=O)[nH]c(Nc3ccccc3)nc21 yielded an IC50 (Thymidine kinase [1]) of 9800 nM and an IC50 (Thymidine kinase [2]) of 12400 nM.

Work on O=c1[nH]c(Nc2cccc(OC(F)(F)F)c2)nc2nc[nH]c12 yielded an IC50 (Thymidine kinase [1]) of 6300 nM and an IC50 (Thymidine kinase [2]) of 2300 nM.

For O=c1[nH]c(Nc2cccc(C(Cl)C(F)(F)Cl)c2)nc2nc[nH]c12 (stereo unspecified), the IC50 (Thymidine kinase [1]) was 470 nM and the IC50 (Thymidine kinase [2]) was 650 nM.

Work on COCCn1cnc2c(=O)[nH]c(Nc3ccccc3)nc21 yielded an IC50 (Thymidine kinase [1]) of 2700 nM and an IC50 (Thymidine kinase [2]) of 610 nM.

Work on O=c1[nH]c(Nc2cccc(C(Cl)=C(Cl)Cl)c2)nc2[nH]cnc12 yielded an IC50 (Thymidine kinase [1]) of 70000 nM and an IC50 (Thymidine kinase [2]) of 70000 nM.

For O=c1[nH]c(Nc2ccccc2)nc2c1ncn2CC(O)CO (stereo unspecified), the IC50 (Thymidine kinase [1]) was 3500 nM and the IC50 (Thymidine kinase [2]) was 1700 nM.

For O=C1N=C(Nc2cccc(C(F)(F)F)c2)N=C2C1N=CN2[C@H]1C[C@H](O)[C@@H](CO)O1 (stereo partly specified), the IC50 (Thymidine kinase [1]) was 2000 nM and the IC50 (Thymidine kinase [2]) was 4000 nM.

Compound O=C1N=C(Nc2ccccc2)N=C2C1N=CN2[C@H]1C[C@H](O)[C@@H](CO)O1 (stereo partly specified) has a concentration (Mus musculus [3]) of 11.7 µM, a concentration (Mus musculus [4]) of 174 µM and a Vd [5] of 0.4 L/kg. For the same compound, the half-life [6] was 7.5 min and the half-life [7] was 60 min.

In the case of O=c1[nH]c(Nc2ccccc2)nc2c1ncn2CCO, the concentration (Mus musculus [8]) is reported as 44.7 µM, the Vd [9] is reported as 3.3 L/kg and the half-life [10] is reported as 15 min. For the same compound, the half-life [11] was 21 min and the concentration (Mus musculus [12]) was 100 µM.

Work on O=c1[nH]c(Nc2cccc(C(F)(F)F)c2)nc2nc[nH]c12 yielded a concentration (Mus musculus [3]) of 10.2 µM, a concentration (Mus musculus [4]) of 54.2 µM and a Vd [5] of 3 L/kg. For the same compound, the half-life [6] was 25 min.

For O=c1[nH]c(Nc2ccccc2)nc2c1ncn2CCCCO, the concentration (Mus musculus [13]) was 30.5 µM, the concentration (Mus musculus [8]) was 49.5 µM and the Vd [9] was 2.7 L/kg. The half-life [10] was 14 min.

Compound OCCn1cnc2c(O)nc(Nc3cccc(C(F)(F)F)c3)nc21 has an IC50 (Thymidine kinase [1]) of 20400 nM and an IC50 (Thymidine kinase [2]) of 4700 nM.
